Source: ChEMBL document CHEMBL1144884, “Synthesis, activity, and molecular modeling studies of novel human aldose reductase inhibitors based on a marine natural product” (J Med Chem, 2003)

Key:
[1] = Inhibitory activity on sorbital accumulation in human retinal cells was determined; format: functional, cell-based
Summary of the method: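 ARPE-19 human retinal cells grown in MEM with 0.5% fetal calf serum plus 50 mM glucose. Compounds added in DMSO, then 16 h at 37 °C under 5% CO2. Cells lysed with 8% perchloric acid and neutralised with KOH. Sorbitol measured by colorimetric kit. IC50 taken as the concentration halving sorbitol accumulation; mean of three experiments.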

[2] = target: T1, Aldo-keto reductase family 1 member B1 (Homo sapiens, UniProt P15121); experiment: (§1) In vitro inhibitory activity against recombinant human aldose reductase (ALR2) was determined
[3] = target: T1, Aldo-keto reductase family 1 member B1; experiment: In vitro inhibition of recombinant human aldose reductase (ALR2)
Summary of the method: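 Recombinant human ALR2 expressed in baculovirus-infected Sf9 cells, purified by dye-affinity chromatography. Assay at 37 °C: 100 mM sodium phosphate pH 6.2, 400 mM ammonium sulfate, 5 mU/mL enzyme, 0.1 mM NADPH. DMSO-dissolved compound preincubated 5 min, then 10 mM glyceraldehyde added; A340 decrease followed 6 min.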

[4] = target: T1, Aldo-keto reductase family 1 member B1; experiment: as §1; remark: listed apart in the source
Summary of the method: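 Recombinant hALR2 expressed in baculovirus-infected Sf9 cells, purified by affinity chromatography. Run at 37 °C in 100 mM sodium phosphate pH 6.2, 400 mM ammonium sulfate, 5 mU/mL enzyme, 0.1 mM NADPH. Compounds in DMSO preincubated 5 min. Started with 10 mM glyceraldehyde; A340 decrease read over 6 min.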

Compound	inhibition [3] [%]	IC50 [1] [µM]	IC50 [2] [µM]	other results
Oc1c(Oc2cc(Br)c(Br)c(Br)c2O)cc(Br)c(Br)c1Br	–	1	5.7	–
Oc1cc(Br)c(O)c(Oc2c(O)c(Br)c(Br)c(Br)c2Br)c1	38	–	–	–
O=C1NC(=O)[C@@]2(CCOc3ccc(F)cc32)N1 [SORBINIL]	–	4	–	–
COc1cc(Br)c(Br)c(Br)c1Oc1cc(Br)cc(Br)c1OC	0	–	–	–
COc1c(Br)cc(Br)cc1Oc1c(Br)c(Br)c(Br)c(Br)c1OC	0	–	–	–
Oc1c(Oc2c(O)c(Br)c(Br)c(Br)c2Br)cc(Br)c(Br)c1Br	–	7	5.5	–
COc1ccc2c(C(=S)N(C)CC(=O)O)cccc2c1C(F)(F)F [TOLRESTAT]	–	0.02	–	–
Oc1c(Oc2cc(Br)c(Br)c(Br)c2O)cc(F)c(Br)c1Br	–	11	3.2	–
COc1cc(Br)c(Br)cc1Oc1cc(Br)c(Br)cc1OC	0	–	–	–
Oc1c(Oc2cc(Cl)c(Cl)c(Cl)c2O)cc(Cl)c(Cl)c1Cl	–	0.24	3.2	–
Oc1c(Br)cc(Br)cc1Oc1c(O)c(Br)c(Br)c(Br)c1Br	–	3	–	IC50 [4]: 6.4 µM
Oc1ccc(Br)cc1Oc1cc(Br)ccc1O	32	–	–	–
COC(=O)COc1c(Br)cc(Br)cc1Oc1c(Br)c(Br)c(Br)c(Br)c1OCC(=O)OC	0	–	–	–
Oc1cc(Br)c(Br)c(Br)c1Oc1cc(Br)cc(Br)c1O	0	–	–	–
Nc1c(Oc2cc(Br)c(Br)c(Br)c2O)cc(Br)c(Br)c1Br	–	6	8.9	–
Oc1c(Br)cc(Oc2cc(Br)c(Br)c(Br)c2O)c(O)c1Br	–	8	4.4	–
Oc1c(Br)cc(Br)cc1Oc1c(Br)cc(Br)c(Br)c1O	25	–	–	–
O=C(O)COc1c(Br)cc(Br)cc1Oc1c(Br)c(Br)c(Br)c(Br)c1OCC(=O)O	–	–	25	–

Further lines, with some results ahead:

inhibition [3] [%]	Compound	IC50 [1] [µM]	IC50 [2] [µM]	other results
0	COc1c(Nc2cc(Br)c(Br)c(Br)c2OC)cc(Br)c(Br)c1Br	–	–	–
18	Oc1c(Nc2cc(Br)c(Br)c(Br)c2O)cc(Br)c(Br)c1Br	–	–	–
46	Oc1cc(Br)c(Br)cc1Oc1cc(Br)c(Br)cc1O	–	–	–
0	CC(=O)Oc1c(Br)cc(Br)cc1Oc1c(Br)c(Br)c(Br)c(Br)c1OC(C)=O	–	–	–
0	COc1c(Br)c(Br)c(Br)c(Br)c1Oc1cc(O)cc(Br)c1O	–	–	–
